Data from ChEMBL document CHEMBL2380295, “Structure-activity studies on the side chain of a simplified analog of aplysiatoxin (aplog-1) with anti-proliferative activity” (Bioorg Med Chem, 2013).
pKi: −log10 of the molar value.

Key:
MDA-MB-231 = assay: Growth inhibition of human MDA-MB-231 cells after 48 hrs by sulforhodamine B assay; assay type: functional; conditions: MDA-MB-231, 48 h
Outline: (§1)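 Yamori 39-line human cancer panel, NCI method with modifications. Cells plated in RPMI 1640 plus 5% FBS, attached overnight, then exposed 48 h to compound at 10^-8, 10^-7, 10^-6, 10^-5 and 10^-4 M. Sulforhodamine B staining read at 525 nm; % growth = 100[(T−T0)/(C−T0)] from duplicate-point averages, with T0 the time-zero absorbance. GI50 is the concentration giving 50.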

[1] = Cytotoxicity against human Raji cells assessed as cell viability at 10^-7 M; assay type: cell-based; conditions: read-out: Activity
MKN-7 = assay: Growth inhibition of human MKN7 cells after 48 hrs by sulforhodamine B assay; assay type: functional; conditions: MKN-7, 48 h; outline: as §1
HT-29 = assay: Growth inhibition of human HT-29 cells after 48 hrs by sulforhodamine B assay; assay type: functional; conditions: HT-29, 48 h; outline: as §1
PC-3 = assay: Growth inhibition of human PC3 cells after 48 hrs by sulforhodamine B assay; assay type: functional; conditions: PC-3, 48 h; outline: as §1
MCF7 = assay: Growth inhibition of human MCF7 cells after 48 hrs by sulforhodamine B assay; assay type: functional; conditions: MCF7, 48 h; outline: as §1
SF-295 = assay: Growth inhibition of human SF295 cells after 48 hrs by sulforhodamine B assay; assay type: functional; conditions: SF-295, 48 h; outline: as §1
LOX IMVI = assay: Growth inhibition of human LOXIMVI cells after 48 hrs by sulforhodamine B assay; assay type: functional; outline: as §1
SK-OV-3 = assay: Growth inhibition of human SKOV3 cells after 48 hrs by sulforhodamine B assay; assay type: functional; conditions: SK-OV-3, 48 h; outline: as §1
OVCAR-5 = assay: Growth inhibition of human OVCAR5 cells after 48 hrs by sulforhodamine B assay; assay type: functional; conditions: OVCAR-5, 48 h; outline: as §1
NCI-H460 = assay: Growth inhibition of human NCI-H460 cells after 48 hrs by sulforhodamine B assay; assay type: functional; conditions: NCI-H460, 48 h; outline: as §1
A549 = assay: Growth inhibition of human A549 cells after 48 hrs by sulforhodamine B assay; assay type: functional; conditions: A549, 48 h; outline: as §1
NCI-H226 = assay: Growth inhibition of human NCI-H226 cells after 48 hrs by sulforhodamine B assay; assay type: functional; conditions: NCI-H226, 48 h; outline: as §1
[2] = Octanol-water partition coefficient, log P of the compound by HPLC analysis; assay type: physicochemical
Outline: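 log P was estimated from HPLC retention, with column dead time measured using unretained formamide.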

MKN-74 = assay: Growth inhibition of human MKN74 cells after 48 hrs by sulforhodamine B assay; assay type: functional; conditions: MKN-74, 48 h; outline: as §1
SF-268 = assay: Growth inhibition of human SF268 cells after 48 hrs by sulforhodamine B assay; assay type: functional; conditions: SF-268, 48 h; outline: as §1
[3] = Growth inhibition of human BSY1 cells after 48 hrs by sulforhodamine B assay; assay type: functional; conditions: BSY-1, 48 h; outline: as §1
SF-539 = assay: Growth inhibition of human SF539 cells after 48 hrs by sulforhodamine B assay; assay type: functional; conditions: SF-539, 48 h; outline: as §1
[4] = Growth inhibition of human MKN1 cells after 48 hrs by sulforhodamine B assay; assay type: functional; conditions: MKN-1, 48 h; outline: as §1
MKN-45 = assay: Growth inhibition of human MKN45 cells after 48 hrs by sulforhodamine B assay; assay type: functional; conditions: MKN-45, 48 h; outline: as §1
[5] = Cytotoxicity against human Raji cells assessed as cell viability at 10^-6 M; assay type: cell-based; conditions: read-out: Activity
[6] = Growth inhibition of human HBC4 cells after 48 hrs by sulforhodamine B assay; assay type: functional; conditions: HBC4, 48 h; outline: as §1
DU-145 = assay: Growth inhibition of human DU145 cells after 48 hrs by sulforhodamine B assay; assay type: functional; conditions: DU-145, 48 h; outline: as §1
HCT-15 = assay: Growth inhibition of human HCT15 cells after 48 hrs by sulforhodamine B assay; assay type: functional; conditions: HCT-15, 48 h; outline: as §1
KM12 = assay: Growth inhibition of human KM12 cells after 48 hrs by sulforhodamine B assay; assay type: functional; conditions: KM12, 48 h; outline: as §1
Human gammaherpesvirus 4 [7] = assay: Induction of EBV-early antigen expressed in human Raji cells at 10^-6 M after 48 hrs by immunofluorescence assay relative to control; assay type: organism-based; conditions: human gammaherpesvirus 4, raji, 1 µM
Outline: (§2)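 Raji B-lymphoblastoid cells (5 × 10^5/mL) in RPMI 1640 with 10% FBS, with 4 mM sodium n-butyrate as synergist and test compound at 10^-7 or 10^-6 M (final DMSO 0.4%). Incubated 48 h at 37 °C under 5% CO2. Smears were stained by indirect immunofluorescence using NPC patient serum and FITC anti-human IgG. At least 500 cells counted; % EA-positive recorded; n = 3, SEM.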

OVCAR-8 = assay: Growth inhibition of human OVCAR8 cells after 48 hrs by sulforhodamine B assay; assay type: functional; conditions: OVCAR-8, 48 h; outline: as §1
U-251 = assay: Growth inhibition of human U251 cells after 48 hrs by sulforhodamine B assay; assay type: functional; conditions: U-251, 48 h; outline: as §1
DMS-273 = assay: Growth inhibition of human DMS273 cells after 48 hrs by sulforhodamine B assay; assay type: functional; conditions: DMS-273, 48 h; outline: as §1
DMS-114 = assay: Growth inhibition of human DMS114 cells after 48 hrs by sulforhodamine B assay; assay type: functional; conditions: DMS-114, 48 h; outline: as §1
[8] = Growth inhibition of human HCC2998 cells after 48 hrs by sulforhodamine B assay; assay type: functional; conditions: HCC 2998, 48 h; outline: as §1
[9] = target: T1, Protein kinase C delta type (Homo sapiens, UniProt Q05655); assay: Inhibition of [3H]PDBu binding to PKCdelta-C1B domain peptide (unknown origin)
T1 sequence (Q05655 whole entry, the tested form may be a part): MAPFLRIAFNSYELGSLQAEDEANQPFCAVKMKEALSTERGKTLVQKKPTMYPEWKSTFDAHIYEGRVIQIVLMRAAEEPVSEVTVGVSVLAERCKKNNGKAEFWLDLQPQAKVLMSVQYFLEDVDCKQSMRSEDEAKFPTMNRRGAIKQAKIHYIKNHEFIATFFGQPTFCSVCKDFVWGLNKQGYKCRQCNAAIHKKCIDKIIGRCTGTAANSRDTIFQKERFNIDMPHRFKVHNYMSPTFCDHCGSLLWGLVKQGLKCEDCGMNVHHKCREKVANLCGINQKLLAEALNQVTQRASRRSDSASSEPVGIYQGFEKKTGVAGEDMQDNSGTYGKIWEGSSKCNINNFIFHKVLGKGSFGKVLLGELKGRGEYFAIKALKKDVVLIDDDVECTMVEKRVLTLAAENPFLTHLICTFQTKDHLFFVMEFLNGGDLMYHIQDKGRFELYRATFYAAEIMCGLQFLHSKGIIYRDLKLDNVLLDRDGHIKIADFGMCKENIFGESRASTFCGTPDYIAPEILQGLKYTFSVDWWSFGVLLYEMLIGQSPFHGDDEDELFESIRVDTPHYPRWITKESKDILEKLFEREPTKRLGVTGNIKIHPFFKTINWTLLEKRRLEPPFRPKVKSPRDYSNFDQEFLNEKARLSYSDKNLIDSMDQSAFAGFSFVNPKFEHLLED
Outline: (§3)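 Competitive [3H]PDBu binding used 14 or 40 nM PKCδ C1 peptide and 20 nM [3H]PDBu (19.6 Ci/mmol), in 50 mM Tris-maleate (pH 7.4 at 4 °C) with 50 µg/mL phosphatidylserine, 3 mg/mL bovine γ-globulin and varied inhibitor concentrations. IC50 was taken as 50% inhibition of specific binding. Ki was derived by the Sharkey–Blumberg method.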

[10] = Growth inhibition of human RXF631L cells after 48 hrs by sulforhodamine B assay; assay type: functional; conditions: RXF 631, 48 h; outline: as §1
NCI-H23 = assay: Growth inhibition of human NCI-H23 cells after 48 hrs by sulforhodamine B assay; assay type: functional; conditions: NCI-H23, 48 h; outline: as §1
MKN-28 = assay: Growth inhibition of human MKN28 cells after 48 hrs by sulforhodamine B assay; assay type: functional; conditions: MKN-28, 48 h; outline: as §1
Mus musculus = organism: Mus musculus; assay: Toxicity in ICR mouse assessed as development of tumors at 8.5 nmol treated twice a week from week 1 to week 20; assay type: organism-based; conditions: in vivo
Outline: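 Mouse skin two-stage carcinogenesis: initiation by a single application of 390 nmol DMBA. From one week later, 8.5 nmol test compound was applied twice weekly from week 1 to week 20. The control group received DMBA then 1.7 nmol TPA twice weekly. Tumor development was monitored over time.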

St-4 = assay: Growth inhibition of human St-4 cells after 48 hrs by sulforhodamine B assay; assay type: functional; conditions: St-4, 48 h; outline: as §1
SNB-75 = assay: Growth inhibition of human SNB75 cells after 48 hrs by sulforhodamine B assay; assay type: functional; conditions: SNB-75, 48 h; outline: as §1
OVCAR-3 = assay: Growth inhibition of human OVCAR3 cells after 48 hrs by sulforhodamine B assay; assay type: functional; conditions: OVCAR-3, 48 h; outline: as §1
[11] = Growth inhibition of human HBC5 cells after 48 hrs by sulforhodamine B assay; assay type: functional; conditions: HBC5, 48 h; outline: as §1
SNB-78 = assay: Growth inhibition of human SNB78 cells after 48 hrs by sulforhodamine B assay; assay type: functional; conditions: SNB-78, 48 h; outline: as §1
Human gammaherpesvirus 4 [12] = assay: Induction of EBV-early antigen expressed in human Raji cells at 10^-7 M after 48 hrs by immunofluorescence assay relative to control; assay type: organism-based; conditions: human gammaherpesvirus 4, raji, 0.1 µM; outline: as §2
ACHN = assay: Growth inhibition of human ACHN cells after 48 hrs by sulforhodamine B assay; assay type: functional; outline: as §1
NCI-H522 = assay: Growth inhibition of human NCI-H522 cells after 48 hrs by sulforhodamine B assay; assay type: functional; conditions: NCI-H522, 48 h; outline: as §1
[13] = target: T1, Protein kinase C delta type; assay: Inhibition of [3H]PDBu binding to PKCdelta-C1A domain peptide (unknown origin); outline: as §3
HCT-116 = assay: Growth inhibition of human HCT116 cells after 48 hrs by sulforhodamine B assay; assay type: functional; conditions: HCT-116, 48 h; outline: as §1
OVCAR-4 = assay: Growth inhibition of human OVCAR4 cells after 48 hrs by sulforhodamine B assay; assay type: functional; conditions: OVCAR-4, 48 h; outline: as §1

## CC1(C)CC[C@@H]2CC(=O)O[C@@H](CO)CC(=O)O[C@@H]3C[C@@H](CCCCc4cc(O)ccc4Br)O[C@@]1(C3)O2
MDA-MB-231
  GI50: 0.468 µM
[1]
  viability at 0.1 µM: 50%
MKN-7
  GI50: 6.92 µM
HT-29
  GI50: 13.2 µM
PC-3
  GI50: 2.95 µM
MCF7
  GI50: 18.2 µM
SF-295
  GI50: 5.5 µM
LOX IMVI
  GI50: 0.794 µM
SK-OV-3
  GI50: 15.5 µM
OVCAR-5
  GI50: 7.76 µM
NCI-H460
  GI50: 1.66 µM
A549
  GI50: 5.01 µM
NCI-H226
  GI50: 11.7 µM
[2]
  logP: 4
MKN-74
  GI50: 13.8 µM
SF-268
  GI50: 12.6 µM
[3]
  GI50: 2.63 µM
SF-539
  GI50: 11 µM
[4]
  GI50: 11.7 µM
MKN-45
  GI50: 1.82 µM
[5]
  viability at 1 µM: 40%
[6]
  GI50: 0.0977 µM
DU-145
  GI50: 11.5 µM
HCT-15
  GI50: 15.5 µM
KM12
  GI50: 4.27 µM
Human gammaherpesvirus 4 [7]
  Activity: 1.9%
OVCAR-8
  GI50: 16.2 µM
U-251
  GI50: 12.6 µM
DMS-273
  GI50: 11.7 µM
DMS-114
  GI50: 12.6 µM
[8]
  GI50: 0.794 µM
[9]
  pKi: 8.46
[10]
  GI50: 16.2 µM
NCI-H23
  GI50: 11.5 µM
MKN-28
  GI50: 12 µM
Mus musculus
  Activity: Non-toxic
St-4
  GI50: 0.955 µM
SNB-75
  GI50: 12.3 µM
OVCAR-3
  GI50: 13.5 µM
[11]
  GI50: 15.8 µM
SNB-78
  GI50: 15.5 µM
Human gammaherpesvirus 4 [12]
  Activity: 1.8%
ACHN
  GI50: 5.13 µM
NCI-H522
  GI50: 13.5 µM
[13]
  pKi: 7.18
HCT-116
  GI50: 10.7 µM
OVCAR-4
  GI50: 14.5 µM
